Where “and” joins values, the source holds several entries; their conditions need not be identical. Identical values can stand only once.
Assays:
Type in all cases: toxicity, cell-based
[1] = test system: Fibroblast; test: Multiplex assay against human fibroblast; conditions: number of replicates 2
Procedure, shortened: (§1)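 Live cells carried four stains from seeding: Hoechst33342, BioTracker Green Microtubule Cytoskeleton Dye, MitoTracker Red and Annexin V Alexa Fluor 680. They were imaged on a CQ1 microscope at 37°C and 5% CO2 after compound addition. Using CellPathfinder machine-learning gating, cells were split into Hoechst high-intensity objects or normal cells, normal cells into healthy, pyknosed or fragmented nuclei, and pyknosed cells into mitotic or apoptotic; tubulin, mitochondrial-mass and membrane-permeability phenotypes are per cents of healthy-nucleus cells.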

[2] = test system: U2OS; test: Multiplex assay against U2OS; conditions: human, number of replicates 2; procedure, shortened: as §1
[3] = test system: HEK-293T; test: Multiplex assay against HEK293T; conditions: human, number of replicates 2; procedure, shortened: as §1
[4] = 12 h, 1 µM, compound concentration 1 uM
[5] = 12 h, 10 µM, compound concentration 10 uM
[6] = 24 h, 1 µM, compound concentration 1 uM
[7] = 24 h, 10 µM, compound concentration 10 uM
[8] = 48 h, 1 µM, compound concentration 1 uM
[9] = 48 h, 10 µM, compound concentration 10 uM

Br.Cc1cccc(C2CN(C)CCc3c2cc(O)c(O)c3Cl)c1 (stereo not given)
Population Apoptotic (%) [1, 4]: 50% and 47% | Population Fragmented Nuclei (%) [1, 4]: 10% and 13% | Population Healthy Nuclei (%) [1, 4]: 79% | Population Hoechst High Intensity Objects (%) [1, 4]: 0% | Population Membrane Permeable-Phenotype (%) [1, 4]: 1% and 4% | Population Mitochondria Different-Phenotype (%) [1, 4]: 0% and 1% | Population Mitotic Cells (%) [1, 4]: 50% and 52% | Population Normal (%) [1, 4]: 100% | Population Pyknosed Nuclei (%) [1, 4]: 10% and 6% | Population Tubulin-Different-Phenotype (%) [1, 4]: 9% and 5% | Total Cell Count [1, 4]: 210 and 248 | Population Apoptotic (%) [1, 5]: 68% and 66% | Population Fragmented Nuclei (%) [1, 5]: 11% and 13% | Population Healthy Nuclei (%) [1, 5]: 77% and 78% | Population Hoechst High Intensity Objects (%) [1, 5]: 0% | Population Membrane Permeable-Phenotype (%) [1, 5]: 2% | Population Mitochondria Different-Phenotype (%) [1, 5]: 1% and 5% | Population Mitotic Cells (%) [1, 5]: 31% and 33% | Population Normal (%) [1, 5]: 99% and 100% | Population Pyknosed Nuclei (%) [1, 5]: 11% and 8% | Population Tubulin-Different-Phenotype (%) [1, 5]: 10% and 11% | Total Cell Count [1, 5]: 167 and 173 | Population Apoptotic (%) [1, 6]: 57% and 53% | Population Fragmented Nuclei (%) [1, 6]: 10% and 14% | Population Healthy Nuclei (%) [1, 6]: 82% and 80% | Population Hoechst High Intensity Objects (%) [1, 6]: 0% | Population Membrane Permeable-Phenotype (%) [1, 6]: 1% | Population Mitochondria Different-Phenotype (%) [1, 6]: 0% and 1% | Population Mitotic Cells (%) [1, 6]: 42% and 46% | Population Normal (%) [1, 6]: 99% and 100% | Population Pyknosed Nuclei (%) [1, 6]: 6% and 5% | Population Tubulin-Different-Phenotype (%) [1, 6]: 8% and 3% | Total Cell Count [1, 6]: 205 and 242 | Population Apoptotic (%) [1, 7]: 50% and 70% | Population Fragmented Nuclei (%) [1, 7]: 10% and 15% | Population Healthy Nuclei (%) [1, 7]: 79% and 78% | Population Hoechst High Intensity Objects (%) [1, 7]: 0% | Population Membrane Permeable-Phenotype (%) [1, 7]: 3% and 0% | Population Mitochondria Different-Phenotype (%) [1, 7]: 0% | Population Mitotic Cells (%) [1, 7]: 50% and 30% | Population Normal (%) [1, 7]: 100% | Population Pyknosed Nuclei (%) [1, 7]: 9% and 5% | Population Tubulin-Different-Phenotype (%) [1, 7]: 8% and 7% | Total Cell Count [1, 7]: 165 and 174 | Population Apoptotic (%) [1, 8]: 50% and 62% | Population Fragmented Nuclei (%) [1, 8]: 13% | Population Healthy Nuclei (%) [1, 8]: 80% and 83% | Population Hoechst High Intensity Objects (%) [1, 8]: 0% | Population Membrane Permeable-Phenotype (%) [1, 8]: 1% and 2% | Population Mitochondria Different-Phenotype (%) [1, 8]: 1% and 0% | Population Mitotic Cells (%) [1, 8]: 50% and 37% | Population Normal (%) [1, 8]: 99% and 100% | Population Pyknosed Nuclei (%) [1, 8]: 5% and 3% | Population Tubulin-Different-Phenotype (%) [1, 8]: 4% and 1% | Total Cell Count [1, 8]: 211 and 238 | Population Apoptotic (%) [1, 9]: 44% and 100% | Population Fragmented Nuclei (%) [1, 9]: 12% and 15% | Population Healthy Nuclei (%) [1, 9]: 82% | Population Hoechst High Intensity Objects (%) [1, 9]: 0% | Population Membrane Permeable-Phenotype (%) [1, 9]: 2% and 0% | Population Mitochondria Different-Phenotype (%) [1, 9]: 0% | Population Normal (%) [1, 9]: 100% | Population Pyknosed Nuclei (%) [1, 9]: 5% and 1% | Population Tubulin-Different-Phenotype (%) [1, 9]: 3% and 4% | Total Cell Count [1, 9]: 178 and 170 | Population Apoptotic (%) [2, 4]: 80% and 65% | Population Healthy Nuclei (%) [2, 4]: 61% and 87% | Population Hoechst High Intensity Objects (%) [2, 4]: 0% | Population Membrane Permeable-Phenotype (%) [2, 4]: 0% | Population Mitochondria Different-Phenotype (%) [2, 4]: 0% | Population Mitotic Cells (%) [2, 4]: 20% and 35% | Population Normal (%) [2, 4]: 100% | Population Pyknosed Nuclei (%) [2, 4]: 10% and 7% | Population Tubulin-Different-Phenotype (%) [2, 4]: 51% and 83% | Population Fragmented Nuclei (%) [2, 5]: 4% and 14% | Population Healthy Nuclei (%) [2, 5]: 88% and 80% | Population Hoechst High Intensity Objects (%) [2, 5]: 0% | Population Membrane Permeable-Phenotype (%) [2, 5]: 1% and 0% | Population Mitochondria Different-Phenotype (%) [2, 5]: 1% and 0% | Population Mitotic Cells (%) [2, 5]: 41% and 100% | Population Normal (%) [2, 5]: 100% | Population Pyknosed Nuclei (%) [2, 5]: 7% and 4% | Population Tubulin-Different-Phenotype (%) [2, 5]: 88% and 35% | Population Apoptotic (%) [2, 6]: 56% and 50% | Population Healthy Nuclei (%) [2, 6]: 91% and 73% | Population Hoechst High Intensity Objects (%) [2, 6]: 0% | Population Membrane Permeable-Phenotype (%) [2, 6]: 0% and 3% | Population Mitochondria Different-Phenotype (%) [2, 6]: 0% | Population Mitotic Cells (%) [2, 6]: 43% and 50% | Population Normal (%) [2, 6]: 100% | Population Pyknosed Nuclei (%) [2, 6]: 6% and 13% | Population Tubulin-Different-Phenotype (%) [2, 6]: 85% and 48% | Population Apoptotic (%) [2, 7]: 58% and 50% | Population Healthy Nuclei (%) [2, 7]: 89% and 62% | Population Hoechst High Intensity Objects (%) [2, 7]: 0% | Population Membrane Permeable-Phenotype (%) [2, 7]: 0% and 10% | Population Mitochondria Different-Phenotype (%) [2, 7]: 1% and 0% | Population Mitotic Cells (%) [2, 7]: 41% and 50% | Population Normal (%) [2, 7]: 100% | Population Pyknosed Nuclei (%) [2, 7]: 8% and 12% | Population Tubulin-Different-Phenotype (%) [2, 7]: 83% and 40% | Population Apoptotic (%) [2, 8]: 42% and 46% | Population Healthy Nuclei (%) [2, 8]: 72% and 90% | Population Hoechst High Intensity Objects (%) [2, 8]: 0% | Population Membrane Permeable-Phenotype (%) [2, 8]: 2% and 0% | Population Mitochondria Different-Phenotype (%) [2, 8]: 0% | Population Mitotic Cells (%) [2, 8]: 57% and 53% | Population Normal (%) [2, 8]: 100% | Population Pyknosed Nuclei (%) [2, 8]: 11% and 5% | Population Tubulin-Different-Phenotype (%) [2, 8]: 60% and 91% | Population Apoptotic (%) [2, 9]: 50% and 67% | Population Healthy Nuclei (%) [2, 9]: 73% and 91% | Population Hoechst High Intensity Objects (%) [2, 9]: 0% | Population Membrane Permeable-Phenotype (%) [2, 9]: 4% and 0% | Population Mitochondria Different-Phenotype (%) [2, 9]: 4% and 0% | Population Mitotic Cells (%) [2, 9]: 50% and 32% | Population Normal (%) [2, 9]: 100% | Population Pyknosed Nuclei (%) [2, 9]: 13% and 6% | Population Tubulin-Different-Phenotype (%) [2, 9]: 63% and 88% | Population Apoptotic (%) [3, 4]: 15% and 42% | Population Fragmented Nuclei (%) [3, 4]: 4% and 3% | Population Healthy Nuclei (%) [3, 4]: 87% and 86% | Population Hoechst High Intensity Objects (%) [3, 4]: 9% and 4% | Population Membrane Permeable-Phenotype (%) [3, 4]: 3% and 2% | Population Mitochondria Different-Phenotype (%) [3, 4]: 11% and 15% | Population Mitotic Cells (%) [3, 4]: 84% and 57% | Population Normal (%) [3, 4]: 90% and 95% | Population Pyknosed Nuclei (%) [3, 4]: 8% and 10% | Population Tubulin-Different-Phenotype (%) [3, 4]: 50% | Total Cell Count [3, 4]: 707 and 682 | Population Apoptotic (%) [3, 5]: 52% and 53% | Population Fragmented Nuclei (%) [3, 5]: 3% and 4% | Population Healthy Nuclei (%) [3, 5]: 88% and 81% | Population Hoechst High Intensity Objects (%) [3, 5]: 8% and 7% | Population Membrane Permeable-Phenotype (%) [3, 5]: 1% and 2% | Population Mitochondria Different-Phenotype (%) [3, 5]: 27% and 22% | Population Mitotic Cells (%) [3, 5]: 47% and 46% | Population Normal (%) [3, 5]: 91% and 92% | Population Pyknosed Nuclei (%) [3, 5]: 7% and 14% | Population Tubulin-Different-Phenotype (%) [3, 5]: 63% and 57% | Total Cell Count [3, 5]: 523 and 513 | Population Apoptotic (%) [3, 6]: 36% and 32% | Population Fragmented Nuclei (%) [3, 6]: 5% | Population Healthy Nuclei (%) [3, 6]: 89% | Population Hoechst High Intensity Objects (%) [3, 6]: 7% and 8% | Population Membrane Permeable-Phenotype (%) [3, 6]: 3% and 1% | Population Mitochondria Different-Phenotype (%) [3, 6]: 3% and 5% | Population Mitotic Cells (%) [3, 6]: 63% and 68% | Population Normal (%) [3, 6]: 92% and 91% | Population Pyknosed Nuclei (%) [3, 6]: 4% and 5% | Population Tubulin-Different-Phenotype (%) [3, 6]: 28% and 35% | Total Cell Count [3, 6]: 1088 and 1072 | Population Apoptotic (%) [3, 7]: 26% and 51% | Population Fragmented Nuclei (%) [3, 7]: 7% and 5% | Population Healthy Nuclei (%) [3, 7]: 87% and 89% | Population Hoechst High Intensity Objects (%) [3, 7]: 7% | Population Membrane Permeable-Phenotype (%) [3, 7]: 2% and 3% | Population Mitochondria Different-Phenotype (%) [3, 7]: 11% and 10% | Population Mitotic Cells (%) [3, 7]: 73% and 48% | Population Normal (%) [3, 7]: 92% | Population Pyknosed Nuclei (%) [3, 7]: 4% and 5% | Population Tubulin-Different-Phenotype (%) [3, 7]: 53% and 49% | Total Cell Count [3, 7]: 768 and 746 | Population Apoptotic (%) [3, 8]: 7% and 15% | Population Fragmented Nuclei (%) [3, 8]: 16% and 12% | Population Healthy Nuclei (%) [3, 8]: 80% and 84% | Population Hoechst High Intensity Objects (%) [3, 8]: 12% and 10% | Population Membrane Permeable-Phenotype (%) [3, 8]: 6% and 4% | Population Mitochondria Different-Phenotype (%) [3, 8]: 0% and 1% | Population Mitotic Cells (%) [3, 8]: 92% and 84% | Population Normal (%) [3, 8]: 87% and 89% | Population Pyknosed Nuclei (%) [3, 8]: 2% and 3% | Population Tubulin-Different-Phenotype (%) [3, 8]: 15% and 19% | Total Cell Count [3, 8]: 2930 and 2368 | Population Apoptotic (%) [3, 9]: 10% and 21% | Population Fragmented Nuclei (%) [3, 9]: 12% | Population Healthy Nuclei (%) [3, 9]: 84% | Population Hoechst High Intensity Objects (%) [3, 9]: 11% | Population Membrane Permeable-Phenotype (%) [3, 9]: 9% and 6% | Population Mitochondria Different-Phenotype (%) [3, 9]: 0% and 1% | Population Mitotic Cells (%) [3, 9]: 89% and 78% | Population Normal (%) [3, 9]: 88% | Population Pyknosed Nuclei (%) [3, 9]: 2% | Population Tubulin-Different-Phenotype (%) [3, 9]: 22% and 26% | Total Cell Count [3, 9]: 1797 and 1636

Source: ChEMBL document CHEMBL5303300, “EUbOPEN Chemogenomics Library - Multiplex” (2023)
